Results as given in ChEMBL document CHEMBL4177757, “Tight-Binding Inhibition of Human Monoamine Oxidase B by Chromone Analogs: A Kinetic, Crystallographic, and Biological Analysis” (J Med Chem, 2018).

Experiments:
[1] = target: T1, Amine oxidase [flavin-containing] A (Homo sapiens, UniProt P21397); test: Inhibition of recombinant human MAO-A expressed in Pichia pastoris up to 100 uM using kynuramine as substrate by fluorimetric horseradish peroxidase-Amplex Red-coupled assay
T1 sequence (P21397 whole entry): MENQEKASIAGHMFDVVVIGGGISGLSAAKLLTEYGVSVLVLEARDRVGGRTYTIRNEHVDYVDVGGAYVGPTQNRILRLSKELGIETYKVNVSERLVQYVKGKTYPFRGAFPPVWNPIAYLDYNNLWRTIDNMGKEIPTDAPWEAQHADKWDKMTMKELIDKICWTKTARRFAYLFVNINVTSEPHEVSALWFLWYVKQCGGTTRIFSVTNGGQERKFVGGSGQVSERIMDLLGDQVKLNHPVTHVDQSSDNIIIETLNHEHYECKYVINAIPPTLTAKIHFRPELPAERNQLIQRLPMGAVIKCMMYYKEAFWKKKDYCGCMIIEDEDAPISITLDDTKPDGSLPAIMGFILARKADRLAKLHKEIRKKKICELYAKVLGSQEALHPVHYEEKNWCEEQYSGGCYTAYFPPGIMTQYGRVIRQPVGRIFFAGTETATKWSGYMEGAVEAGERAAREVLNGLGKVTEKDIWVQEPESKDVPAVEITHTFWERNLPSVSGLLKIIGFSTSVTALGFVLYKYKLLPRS

[2] = target: T2, Amine oxidase [flavin-containing] B (Homo sapiens, UniProt P27338); test: Tight-binding competitive inhibition of recombinant human MAO-B expressed in Pichia pastoris using benzylamine as substrate by fluorimetric horseradish peroxidase-Amplex Red-coupled assay
T2 sequence (P27338 whole entry): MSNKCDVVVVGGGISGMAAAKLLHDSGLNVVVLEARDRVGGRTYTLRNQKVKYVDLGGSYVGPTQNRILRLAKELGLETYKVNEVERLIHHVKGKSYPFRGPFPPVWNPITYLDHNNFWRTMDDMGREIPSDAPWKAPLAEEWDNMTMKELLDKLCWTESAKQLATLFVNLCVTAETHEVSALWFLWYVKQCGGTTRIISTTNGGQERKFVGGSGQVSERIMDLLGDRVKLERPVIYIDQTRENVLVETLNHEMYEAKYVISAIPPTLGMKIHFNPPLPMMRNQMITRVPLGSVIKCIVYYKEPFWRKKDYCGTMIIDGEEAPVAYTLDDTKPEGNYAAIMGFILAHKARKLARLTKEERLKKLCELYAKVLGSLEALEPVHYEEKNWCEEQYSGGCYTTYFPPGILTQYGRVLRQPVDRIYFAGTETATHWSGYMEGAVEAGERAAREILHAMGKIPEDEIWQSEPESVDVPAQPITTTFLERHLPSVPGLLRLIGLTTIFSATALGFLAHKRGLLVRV

[3] = target: T2, Amine oxidase [flavin-containing] B; test: Mixed-type inhibition of recombinant human MAO-B expressed in Pichia pastoris using benzylamine as substrate by fluorimetric horseradish peroxidase-Amplex Red-coupled assay
Outline: (§1)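 Purified Pichia-expressed human MAO-B, benzylamine substrate, H2O2 detected by HRP-Amplex Red coupling. Initial rates were measured at varying substrate and inhibitor levels. Inhibition mode came from global fits to competitive, mixed, non-competitive and uncompetitive Michaelis-Menten forms, chosen by r², plus double-reciprocal plots ([…] vs 1/[S]).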

[4] = target: T2, Amine oxidase [flavin-containing] B; test: Non-competitive inhibition of recombinant human MAO-B expressed in Pichia pastoris using benzylamine as substrate by fluorimetric horseradish peroxidase-Amplex Red-coupled assay; outline: as §1

inhibition (INH) [1]	Ki [2]	inhibition (INH) [3]	inhibition (INH) [4]	Structure (SMILES)
Not Active	0.031 µM	Active	Active	O=C(Nc1cccc(F)c1)c1coc2ccccc2c1=O
Not Active	2.93 µM			O=c1c(CNc2cccc(Cl)c2)coc2ccccc12
